In the M2OR odorant receptor database:
Residue numbers refer to the chain shown, from its start.

Tests used:
Settings in all cases: stereoisomer not certain
[1] = tested on: T1, O5AN1
T1 sequence (whole entry): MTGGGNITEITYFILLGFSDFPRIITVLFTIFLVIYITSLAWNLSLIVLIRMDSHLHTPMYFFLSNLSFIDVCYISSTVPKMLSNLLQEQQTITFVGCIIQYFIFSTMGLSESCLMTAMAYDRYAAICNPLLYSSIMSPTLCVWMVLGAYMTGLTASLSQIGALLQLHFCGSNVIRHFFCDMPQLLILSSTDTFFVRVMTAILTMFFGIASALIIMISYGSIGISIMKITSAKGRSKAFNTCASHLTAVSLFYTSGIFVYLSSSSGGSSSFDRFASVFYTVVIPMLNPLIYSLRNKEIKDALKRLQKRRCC
Method in brief: (§1)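 Transient luciferase assays in mammalian cell lines were common, though methods varied by source. The values come from published papers and their supplementary material, with extra details from the original authors when needed. Responsive refers to a measured signal the original authors judged statistically different from baseline, and non-responsive (inactive) to the remainder.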

[2] = target: T2, OR10A2 (Homo sapiens) (UniProt Q9H208)
T2 sequence (whole entry): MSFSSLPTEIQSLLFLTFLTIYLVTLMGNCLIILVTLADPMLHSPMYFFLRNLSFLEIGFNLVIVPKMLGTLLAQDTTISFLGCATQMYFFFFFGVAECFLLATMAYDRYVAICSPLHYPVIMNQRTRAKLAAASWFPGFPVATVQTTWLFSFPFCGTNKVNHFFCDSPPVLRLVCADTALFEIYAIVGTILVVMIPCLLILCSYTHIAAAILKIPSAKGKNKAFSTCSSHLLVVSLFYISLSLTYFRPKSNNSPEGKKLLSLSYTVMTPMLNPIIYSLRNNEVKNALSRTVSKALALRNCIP
Method in brief: as §1

[3] = tested on: T3, O56A4 I247V
T3 sequence (whole entry): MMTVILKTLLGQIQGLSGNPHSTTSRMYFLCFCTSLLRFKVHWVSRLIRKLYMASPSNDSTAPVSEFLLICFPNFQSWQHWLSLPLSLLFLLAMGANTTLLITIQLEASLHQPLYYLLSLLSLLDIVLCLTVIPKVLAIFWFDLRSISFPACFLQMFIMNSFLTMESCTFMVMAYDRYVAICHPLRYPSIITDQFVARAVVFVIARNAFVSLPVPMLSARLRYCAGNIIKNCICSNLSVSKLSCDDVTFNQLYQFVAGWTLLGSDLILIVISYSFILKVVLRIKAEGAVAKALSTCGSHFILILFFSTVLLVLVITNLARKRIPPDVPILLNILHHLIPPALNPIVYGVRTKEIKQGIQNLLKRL
Method in brief: as §1

[4] = tested on: T4, O56A4
T4 sequence (whole entry): T3 sequence (whole entry) with V247I
Method in brief: as §1

[5] = tested on: T5, O56A5 V104L
T5 sequence (whole entry): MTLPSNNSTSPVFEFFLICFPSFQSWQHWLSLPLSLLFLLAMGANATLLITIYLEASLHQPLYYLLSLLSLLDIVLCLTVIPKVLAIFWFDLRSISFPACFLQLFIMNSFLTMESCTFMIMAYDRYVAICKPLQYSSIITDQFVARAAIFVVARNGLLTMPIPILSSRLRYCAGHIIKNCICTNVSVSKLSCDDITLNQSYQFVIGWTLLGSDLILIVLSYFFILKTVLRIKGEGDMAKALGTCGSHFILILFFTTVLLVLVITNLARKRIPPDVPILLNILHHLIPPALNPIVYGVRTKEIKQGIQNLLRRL
Method in brief: as §1

[6] = tested on: T6, O56B1 C106R L214F
T6 sequence (whole entry): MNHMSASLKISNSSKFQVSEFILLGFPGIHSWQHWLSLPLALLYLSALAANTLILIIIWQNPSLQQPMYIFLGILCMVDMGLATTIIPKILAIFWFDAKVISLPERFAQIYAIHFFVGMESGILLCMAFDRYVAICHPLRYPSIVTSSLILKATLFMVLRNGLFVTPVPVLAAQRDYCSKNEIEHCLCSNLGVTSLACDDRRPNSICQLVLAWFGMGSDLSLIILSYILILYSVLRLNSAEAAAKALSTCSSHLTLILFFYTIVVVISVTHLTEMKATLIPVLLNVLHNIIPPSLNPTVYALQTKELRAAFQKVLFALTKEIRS
Method in brief: as §1

[7] = tested on: T7, O56B1 L214F
T7 sequence (whole entry): T6 sequence (whole entry) with R106C
Method in brief: as §1

[8] = tested on: T8, O56B4
T8 sequence (whole entry): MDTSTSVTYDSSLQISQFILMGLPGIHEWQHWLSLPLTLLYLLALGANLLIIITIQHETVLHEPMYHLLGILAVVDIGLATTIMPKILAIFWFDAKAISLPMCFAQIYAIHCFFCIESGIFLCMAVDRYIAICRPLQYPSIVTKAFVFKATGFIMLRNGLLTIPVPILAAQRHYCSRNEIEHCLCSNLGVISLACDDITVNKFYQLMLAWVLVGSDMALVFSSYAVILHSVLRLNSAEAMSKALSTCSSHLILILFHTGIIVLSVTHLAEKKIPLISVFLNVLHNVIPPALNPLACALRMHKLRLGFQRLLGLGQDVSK
Method in brief: as §1

[9] = tested on: T9, O5AC2
T9 sequence (whole entry): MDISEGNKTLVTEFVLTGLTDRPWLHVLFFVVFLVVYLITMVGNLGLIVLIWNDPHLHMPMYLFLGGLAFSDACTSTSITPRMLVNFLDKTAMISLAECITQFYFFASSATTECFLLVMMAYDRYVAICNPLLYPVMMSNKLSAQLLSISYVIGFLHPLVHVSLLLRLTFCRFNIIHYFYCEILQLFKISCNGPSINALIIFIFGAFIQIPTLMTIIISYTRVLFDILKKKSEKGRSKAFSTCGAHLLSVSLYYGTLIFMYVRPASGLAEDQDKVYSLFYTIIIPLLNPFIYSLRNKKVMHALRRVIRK
Method in brief: as §1

[10] = tested on: T10, O5AK2 M92I
T10 sequence (whole entry): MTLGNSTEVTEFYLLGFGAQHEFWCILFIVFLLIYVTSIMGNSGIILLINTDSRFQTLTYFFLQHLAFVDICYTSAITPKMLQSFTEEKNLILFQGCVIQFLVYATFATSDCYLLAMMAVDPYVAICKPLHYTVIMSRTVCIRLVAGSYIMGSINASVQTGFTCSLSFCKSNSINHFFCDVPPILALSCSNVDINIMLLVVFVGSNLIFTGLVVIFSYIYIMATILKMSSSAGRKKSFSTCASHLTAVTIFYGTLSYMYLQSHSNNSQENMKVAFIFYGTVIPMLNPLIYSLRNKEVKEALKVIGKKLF
Method in brief: as §1

[11] = tested on: T11, O5AN1 C142Y L289F
T11 sequence (whole entry): T1 sequence (whole entry) with T26K, C142Y, S159F, S190C, R197Q, I214V, S221Y, L289F, R309K
Method in brief: as §1

[12] = tested on: T12, O5AN1 L289F
T12 sequence (whole entry): T1 sequence (whole entry) with T26K, S159F, S190C, R197Q, I214V, S221Y, L289F, R309K
Method in brief: as §1

[13] = tested on: T13, O5AP2 A105T
T13 sequence (whole entry): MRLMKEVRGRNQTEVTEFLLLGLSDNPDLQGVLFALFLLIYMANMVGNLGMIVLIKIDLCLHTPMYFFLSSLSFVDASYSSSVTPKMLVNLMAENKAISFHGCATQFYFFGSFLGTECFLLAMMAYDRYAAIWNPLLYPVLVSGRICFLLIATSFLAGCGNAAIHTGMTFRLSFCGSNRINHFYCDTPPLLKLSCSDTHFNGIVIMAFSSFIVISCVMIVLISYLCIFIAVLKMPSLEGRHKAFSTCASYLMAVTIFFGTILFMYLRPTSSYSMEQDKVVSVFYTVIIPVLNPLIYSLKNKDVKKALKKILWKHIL
Method in brief: as §1

[14] = tested on: T14, O5AU1
T14 sequence (whole entry): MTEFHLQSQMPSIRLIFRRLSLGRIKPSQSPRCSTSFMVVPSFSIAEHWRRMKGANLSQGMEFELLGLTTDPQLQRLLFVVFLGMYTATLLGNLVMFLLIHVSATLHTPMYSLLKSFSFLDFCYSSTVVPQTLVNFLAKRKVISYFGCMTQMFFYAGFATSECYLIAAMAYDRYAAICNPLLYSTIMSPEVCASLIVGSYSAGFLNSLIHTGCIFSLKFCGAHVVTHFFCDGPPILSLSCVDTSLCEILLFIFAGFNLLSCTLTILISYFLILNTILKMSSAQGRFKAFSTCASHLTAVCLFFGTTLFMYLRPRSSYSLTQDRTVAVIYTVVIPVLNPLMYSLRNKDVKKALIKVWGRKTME
Method in brief: as §1

[15] = tested on: T15, O5H14
T15 sequence (whole entry): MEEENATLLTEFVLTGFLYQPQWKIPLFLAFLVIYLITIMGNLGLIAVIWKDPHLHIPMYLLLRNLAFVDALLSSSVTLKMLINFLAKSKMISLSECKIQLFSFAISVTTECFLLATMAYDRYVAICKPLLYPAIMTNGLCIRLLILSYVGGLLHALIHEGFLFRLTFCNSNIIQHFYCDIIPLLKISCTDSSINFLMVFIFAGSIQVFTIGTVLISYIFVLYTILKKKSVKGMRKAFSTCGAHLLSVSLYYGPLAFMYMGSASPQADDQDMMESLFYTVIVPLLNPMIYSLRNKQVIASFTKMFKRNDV
Method in brief: as §1

[16] = tested on: T16, O5H15 V108I S148T T167S
T16 sequence (whole entry): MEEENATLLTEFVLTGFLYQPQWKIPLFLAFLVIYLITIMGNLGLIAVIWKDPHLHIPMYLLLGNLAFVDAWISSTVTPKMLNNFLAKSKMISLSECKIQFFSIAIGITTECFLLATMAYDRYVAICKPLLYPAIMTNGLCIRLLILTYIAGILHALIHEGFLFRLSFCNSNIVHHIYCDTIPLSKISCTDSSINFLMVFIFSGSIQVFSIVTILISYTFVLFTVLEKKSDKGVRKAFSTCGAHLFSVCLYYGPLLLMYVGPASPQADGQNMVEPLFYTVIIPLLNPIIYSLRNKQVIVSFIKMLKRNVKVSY
Method in brief: as §1

[17] = tested on: T17, O6C65 T222A
T17 sequence (whole entry): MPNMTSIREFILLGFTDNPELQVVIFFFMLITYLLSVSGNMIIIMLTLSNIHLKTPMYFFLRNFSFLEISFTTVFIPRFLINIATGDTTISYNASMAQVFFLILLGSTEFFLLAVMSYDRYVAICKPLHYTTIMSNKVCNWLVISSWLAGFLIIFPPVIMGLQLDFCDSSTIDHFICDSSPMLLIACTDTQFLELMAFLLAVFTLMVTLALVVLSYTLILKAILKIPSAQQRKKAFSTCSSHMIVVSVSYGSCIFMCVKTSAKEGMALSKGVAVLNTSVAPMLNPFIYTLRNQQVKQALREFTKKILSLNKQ
Method in brief: as §1

[18] = tested on: T18, O6C70 L181P
T18 sequence (whole entry): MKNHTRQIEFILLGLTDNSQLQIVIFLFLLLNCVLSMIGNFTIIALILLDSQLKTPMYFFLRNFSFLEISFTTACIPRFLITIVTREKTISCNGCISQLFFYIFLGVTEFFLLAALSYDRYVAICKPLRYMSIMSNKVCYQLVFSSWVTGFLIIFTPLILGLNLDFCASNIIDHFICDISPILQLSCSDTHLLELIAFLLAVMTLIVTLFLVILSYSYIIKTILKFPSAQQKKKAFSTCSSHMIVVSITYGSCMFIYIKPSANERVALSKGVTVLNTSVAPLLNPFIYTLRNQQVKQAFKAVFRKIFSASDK
Method in brief: as §1

[19] = tested on: T19, O7E24 S193F P242S
T19 sequence (whole entry): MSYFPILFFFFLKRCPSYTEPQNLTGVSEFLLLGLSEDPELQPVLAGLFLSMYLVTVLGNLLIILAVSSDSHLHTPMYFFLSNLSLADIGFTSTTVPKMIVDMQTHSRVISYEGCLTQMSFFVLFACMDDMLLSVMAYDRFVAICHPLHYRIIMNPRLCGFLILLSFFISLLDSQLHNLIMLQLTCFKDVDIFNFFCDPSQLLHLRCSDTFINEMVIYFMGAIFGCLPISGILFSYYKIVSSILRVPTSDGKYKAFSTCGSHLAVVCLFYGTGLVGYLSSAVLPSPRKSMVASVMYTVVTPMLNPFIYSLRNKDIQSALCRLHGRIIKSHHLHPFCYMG
Method in brief: as §1

[20] = tested on: T20, O7E24
T20 sequence (whole entry): T19 sequence (whole entry) with F193S
Method in brief: as §1

Measured: odorant receptor agonist call;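 also: active if original authors judged signal statistically different from baseline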

O=C1CCCCCC=CCCCCCCCCO1
inactive: [1]

CC1C(C)(C)C2=C(C(=O)CCC2)C1(C)C (stereo not drawn)
inactive: [1]

CC(CO)CS (stereo not drawn)
inactive: [2]

CC1=C(O)C(=O)OC1C (stereo not drawn)
inactive: [3] | [4] | [5] | [6] | [7] | [8] | [9] | [10] | [11] | [12] | [13] | [14] | [15] | [16] | [17] | [18] | [19] | [20] | [2]

CCCCCC(=O)C(C)C(C)=O (stereo not drawn)
inactive: [2]

CCCC(S)CCOC(C)=O (stereo not drawn)
inactive: [3] | [4] | [5] | [6] | [7] | [8] | [9] | [10] | [11] | [12] | [13] | [14] | [15] | [16] | [17] | [18] | [19] | [20] | [2]

O=C1CCCCCCCCC1
inactive: [1]
